Reference: ChEMBL document CHEMBL1150432 (J Med Chem, 2008)
The source made the active and inactive calls. The rule behind the calls is not given here.

Tests used:
[1] = biological target: 5-hydroxytryptamine receptor 1B (Homo sapiens, UniProt P28222); assay: Displacement of [3H]5-hydroxytryptamine from human cloned 5HT1B receptor expressed in CHOK1 cells by liquid scintillation counting; format: cell-based, CHO-K1
[2] = biological target: 5-hydroxytryptamine receptor 1D (Homo sapiens, UniProt P28221); assay: Displacement of [3H]5-hydroxytryptamine from human cloned 5HT1D receptor expressed in CHOK1 cells by liquid scintillation counting; format: cell-based, CHO-K1
Outline: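 Membranes from CHO-K1 cells expressing cloned human 5-HT1D were purchased. Stopped by filtration over GF/B filters and counted by liquid scintillation. Ki derived from IC50 by Cheng-Prusoff. Each value is the mean of more than two runs done in duplicate or triplicate.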

[3] = Displacement of [3H]5-hydroxytryptamine from rhesus monkey cloned 5HT1F receptor expressed in African green monkey COS7 cells by liquid scintillation counting; format: cell-based, Macaca mulatta; settings: cos-7
Outline: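 Rhesus monkey 5-HT1F cloned by PCR into pcDNA3.1 and transiently transfected into COS-7 cells. Membranes prepared by homogenization in 50 mM Tris-HCl, 5 mM EDTA, pH 7.4. Filtered over GF/B and counted by liquid scintillation. Ki calculated via Cheng-Prusoff. Mean of more than two runs in duplicate or triplicate.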

[4] = biological target: T1, 5-hydroxytryptamine receptor 1A (Homo sapiens, UniProt P08908); assay: Binding affinity to 5HT1A receptor
T1 sequence (P08908 whole entry): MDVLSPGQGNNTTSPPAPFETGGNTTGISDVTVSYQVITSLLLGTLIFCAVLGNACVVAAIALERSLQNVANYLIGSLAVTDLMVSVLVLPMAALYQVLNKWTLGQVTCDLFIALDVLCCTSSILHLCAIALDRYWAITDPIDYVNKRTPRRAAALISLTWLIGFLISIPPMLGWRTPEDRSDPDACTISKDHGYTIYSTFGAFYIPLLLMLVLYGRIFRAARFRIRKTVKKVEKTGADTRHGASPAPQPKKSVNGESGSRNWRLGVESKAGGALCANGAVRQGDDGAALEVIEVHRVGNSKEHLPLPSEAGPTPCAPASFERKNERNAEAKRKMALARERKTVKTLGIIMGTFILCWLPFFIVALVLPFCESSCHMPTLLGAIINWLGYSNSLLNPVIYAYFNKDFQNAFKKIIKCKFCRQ

[5] = Displacement of [3H]5-hydroxytryptamine from human cloned 5HT1D receptor expressed in CHOK1 cells by liquid scintillation counting; settings: cho-k1
[6] = biological target: 5-hydroxytryptamine receptor 1B (Oryctolagus cuniculus) (UniProt P49144); assay: Agonist activity at rabbit 5HT1B receptor assessed as induction of saphenous vein contraction at 30 uM after 5 mins; format: functional, tissue-based
[7] = biological target: 5-hydroxytryptamine receptor 1B (Oryctolagus cuniculus) (UniProt P49144); assay: Antagonist activity at rabbit 5HT1B receptor assessed as inhibition of sumatriptan-induced saphenous vein contraction at 30 uM; format: functional, tissue-based; design: scale not given: the % may be the effect or the level left
[8] = biological target: Beta-2 adrenergic receptor (Homo sapiens, UniProt P07550); assay: Binding affinity to human adrenergic beta2 receptor
[9] = biological target: T2, Muscarinic acetylcholine receptor M2 (Homo sapiens, UniProt P08172); assay: Binding affinity to human muscarinic M2 receptor
T2 sequence (P08172 whole entry): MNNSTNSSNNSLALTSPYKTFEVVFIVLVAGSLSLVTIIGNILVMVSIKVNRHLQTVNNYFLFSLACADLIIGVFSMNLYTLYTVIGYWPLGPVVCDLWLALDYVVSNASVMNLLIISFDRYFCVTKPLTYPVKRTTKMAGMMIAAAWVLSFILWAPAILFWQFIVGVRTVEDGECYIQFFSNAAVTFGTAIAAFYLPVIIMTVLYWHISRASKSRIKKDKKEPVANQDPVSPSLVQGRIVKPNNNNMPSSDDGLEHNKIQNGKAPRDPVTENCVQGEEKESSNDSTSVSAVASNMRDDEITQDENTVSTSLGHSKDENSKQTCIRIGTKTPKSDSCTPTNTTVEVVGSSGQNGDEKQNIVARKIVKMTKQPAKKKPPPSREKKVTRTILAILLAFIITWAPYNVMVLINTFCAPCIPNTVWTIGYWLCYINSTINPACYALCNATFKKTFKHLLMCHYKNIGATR

[10] = biological target: Muscarinic acetylcholine receptor M3 (Homo sapiens, UniProt P20309); assay: Binding affinity to human muscarinic M3 receptor
D(2) dopamine receptor = D(2) dopamine receptor (Homo sapiens, UniProt P14416); assay: Binding affinity to human dopamine D2 receptor
Chain of D(2) dopamine receptor (P14416 whole entry): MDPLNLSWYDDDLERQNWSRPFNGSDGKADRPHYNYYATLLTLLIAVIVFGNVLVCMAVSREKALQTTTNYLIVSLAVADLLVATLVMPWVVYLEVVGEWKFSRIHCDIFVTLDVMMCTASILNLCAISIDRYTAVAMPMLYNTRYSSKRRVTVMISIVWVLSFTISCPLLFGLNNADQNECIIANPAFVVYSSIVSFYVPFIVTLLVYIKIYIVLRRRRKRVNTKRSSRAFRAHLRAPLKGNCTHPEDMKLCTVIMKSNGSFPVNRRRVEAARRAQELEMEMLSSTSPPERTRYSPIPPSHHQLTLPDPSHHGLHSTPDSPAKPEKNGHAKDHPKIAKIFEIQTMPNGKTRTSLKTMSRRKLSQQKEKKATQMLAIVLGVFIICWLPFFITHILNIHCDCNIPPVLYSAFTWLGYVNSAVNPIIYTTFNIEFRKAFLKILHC

Chain of 5-hydroxytryptamine receptor 1B (P28222 whole entry): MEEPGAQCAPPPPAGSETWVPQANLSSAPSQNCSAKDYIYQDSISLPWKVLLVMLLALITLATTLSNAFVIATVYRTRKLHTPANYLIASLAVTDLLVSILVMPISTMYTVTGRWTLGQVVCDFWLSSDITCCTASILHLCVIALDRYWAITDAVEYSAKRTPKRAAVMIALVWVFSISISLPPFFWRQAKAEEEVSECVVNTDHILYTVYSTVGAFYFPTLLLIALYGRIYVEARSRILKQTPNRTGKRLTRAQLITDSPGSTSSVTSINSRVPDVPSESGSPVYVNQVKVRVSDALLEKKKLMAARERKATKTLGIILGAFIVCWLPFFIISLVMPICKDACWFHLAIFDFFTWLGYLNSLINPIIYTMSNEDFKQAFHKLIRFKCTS
Chain of 5-hydroxytryptamine receptor 1D (P28221 whole entry): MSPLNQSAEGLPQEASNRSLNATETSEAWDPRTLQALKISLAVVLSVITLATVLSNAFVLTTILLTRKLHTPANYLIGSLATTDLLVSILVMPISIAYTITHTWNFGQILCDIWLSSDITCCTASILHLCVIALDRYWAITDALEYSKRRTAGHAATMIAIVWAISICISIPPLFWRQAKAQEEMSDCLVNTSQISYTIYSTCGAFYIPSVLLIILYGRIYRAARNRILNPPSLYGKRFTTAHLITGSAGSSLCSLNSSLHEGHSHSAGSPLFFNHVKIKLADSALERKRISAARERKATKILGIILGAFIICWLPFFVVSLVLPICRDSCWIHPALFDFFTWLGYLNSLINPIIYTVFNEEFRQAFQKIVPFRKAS
Chain of 5-hydroxytryptamine receptor 1B (Oryctolagus cuniculus) (P49144 whole entry): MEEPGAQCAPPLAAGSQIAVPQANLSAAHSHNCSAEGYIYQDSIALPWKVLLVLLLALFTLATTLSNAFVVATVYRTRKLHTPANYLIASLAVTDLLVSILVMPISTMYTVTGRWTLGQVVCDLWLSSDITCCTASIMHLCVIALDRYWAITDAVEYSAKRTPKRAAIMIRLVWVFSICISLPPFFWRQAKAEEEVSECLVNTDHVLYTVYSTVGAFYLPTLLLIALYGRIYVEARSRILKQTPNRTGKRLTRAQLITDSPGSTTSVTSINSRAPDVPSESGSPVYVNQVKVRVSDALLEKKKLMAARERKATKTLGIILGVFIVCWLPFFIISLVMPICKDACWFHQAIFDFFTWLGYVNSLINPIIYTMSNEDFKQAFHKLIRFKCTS
Chain of Muscarinic acetylcholine receptor M3 (P20309 whole entry): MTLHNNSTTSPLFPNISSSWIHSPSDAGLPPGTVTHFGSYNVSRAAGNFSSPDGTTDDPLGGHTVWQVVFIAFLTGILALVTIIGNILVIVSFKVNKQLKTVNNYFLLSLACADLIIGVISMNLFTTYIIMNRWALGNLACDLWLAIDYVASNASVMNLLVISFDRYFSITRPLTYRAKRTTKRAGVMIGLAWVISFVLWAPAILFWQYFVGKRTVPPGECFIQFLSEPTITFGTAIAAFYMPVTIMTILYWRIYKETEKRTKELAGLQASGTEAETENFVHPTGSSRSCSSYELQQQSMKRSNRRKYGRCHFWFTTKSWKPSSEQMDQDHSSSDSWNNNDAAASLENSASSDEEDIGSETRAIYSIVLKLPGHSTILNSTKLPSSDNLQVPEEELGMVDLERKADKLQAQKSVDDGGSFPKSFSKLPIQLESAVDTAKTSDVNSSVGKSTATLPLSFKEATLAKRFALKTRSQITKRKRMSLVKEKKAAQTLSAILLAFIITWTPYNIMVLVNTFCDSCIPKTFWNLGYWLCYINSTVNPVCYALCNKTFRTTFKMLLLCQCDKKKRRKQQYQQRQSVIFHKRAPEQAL
Chain of Beta-2 adrenergic receptor (P07550 whole entry): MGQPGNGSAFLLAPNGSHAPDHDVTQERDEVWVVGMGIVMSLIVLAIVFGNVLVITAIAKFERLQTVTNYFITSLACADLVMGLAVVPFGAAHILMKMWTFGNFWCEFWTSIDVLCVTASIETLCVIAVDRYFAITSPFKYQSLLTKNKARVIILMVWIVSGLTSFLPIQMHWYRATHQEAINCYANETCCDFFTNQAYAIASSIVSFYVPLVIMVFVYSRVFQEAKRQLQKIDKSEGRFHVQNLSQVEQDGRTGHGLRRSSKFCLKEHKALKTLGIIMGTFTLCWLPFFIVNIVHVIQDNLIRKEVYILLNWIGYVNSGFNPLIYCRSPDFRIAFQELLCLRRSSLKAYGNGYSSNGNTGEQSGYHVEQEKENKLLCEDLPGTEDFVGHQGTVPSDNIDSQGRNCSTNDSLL

| SMILES | Ki [1] [nM] | Ki [2] [nM] | Ki [3] [nM] | other results |
| --- | --- | --- | --- | --- |
| O=C(Nc1ccc2[nH]cc(C3CCN(CC(N4CCC(c5c[nH]c6ccc(NC(=O)c7ccc(F)cc7)cc56)CC4)C(F)(F)F)CC3)c2c1)c1ccc(F)cc1 (configuration not stated) | > 1000 | > 1000 | 24 |  |
| NC(=O)c1ccc2[nH]cc(C3=CCC(NCCCCCCCNC4CC=C(c5c[nH]c6ccc(C(N)=O)cc56)CC4)CC3)c2c1 (configuration not stated) |  |  |  | IC50 [4]: 1.83 nM; IC50 [5]: 0.05 nM |
| CN1CCC(c2c[nH]c3ccc(NC(=O)CC(=O)Nc4ccc5[nH]cc(C6CCN(C)CC6)c5c4)cc23)CC1 | 16 | 3.4 | > 10000 |  |
| CN1CCC(c2c[nH]c3ccc(NC(=O)CCCCCCCCCCCCC(=O)Nc4ccc5[nH]cc(C6CCN(C)CC6)c5c4)cc23)CC1 | 0.5 | 1.7 | > 10000 | Activity [6]: 24%; Activity [7]: 58% |
| O=C(Nc1ccc2[nH]cc(C3CCN(CCCCCCCCCCCCN4CCC(c5c[nH]c6ccc(NC(=O)c7ccc(F)cc7)cc56)CC4)CC3)c2c1)c1ccc(F)cc1 | > 10000 | 13 | > 10000 |  |
| CN1CCC(c2c[nH]c3ccc(NC(=O)c4ccc(F)cc4)cc23)CC1 |  |  | 3 |  |
| O=C(Nc1ccc2[nH]cc(C3CCN(CCN4CCCCC4)CC3)c2c1)c1ccc(F)cc1 | > 1000 | > 1000 | > 1000 |  |
| CN1CCC(c2c[nH]c3ccc(NC(=O)CCCCCCCCCCCCCC(=O)Nc4ccc5[nH]cc(C6CCN(C)CC6)c5c4)cc23)CC1 | 0.58 | 2.3 | > 10000 |  |
| CNS(=O)(=O)Cc1ccc2[nH]cc(CCN(C)C)c2c1 |  |  | 234 |  |
| O=C(Nc1ccc2[nH]cc(C3CCN(CCOCCOCCN4CCC(c5c[nH]c6ccc(NC(=O)c7ccc(F)cc7)cc56)CC4)CC3)c2c1)c1ccc(F)cc1 | 18 | 1.5 | 27 |  |
| O=C(Nc1ccc2[nH]cc(C3CCN(CCOCCOCCOCCN4CCC(c5c[nH]c6ccc(NC(=O)c7ccc(F)cc7)cc56)CC4)CC3)c2c1)c1ccc(F)cc1 | 32 | 3.9 | 28 |  |
| O=C(O)CCCCCCCCCN1CCC(c2c[nH]c3ccc(NC(=O)c4ccc(F)cc4)cc23)CC1 | > 1000 | > 1000 | > 1000 |  |
| O=C(Nc1ccc2[nH]cc(C3CCN(Cc4ccccc4)CC3)c2c1)c1ccc(F)cc1 | > 1000 | > 1000 | 32 |  |
| CN1CCC(c2c[nH]c3ccc(NC(=O)CCCCCCCCC(=O)Nc4ccc5[nH]cc(C6CCN(C)CC6)c5c4)cc23)CC1 | 0.79 | 0.95 | > 10000 |  |
| O=C(Nc1ccc2[nH]cc(C3CCN(Cc4cccc(CN5CCC(c6c[nH]c7ccc(NC(=O)c8ccc(F)cc8)cc67)CC5)c4)CC3)c2c1)c1ccc(F)cc1 | 453 | 151 | > 1000 |  |
| O=C(Nc1ccc2[nH]cc(C3CCN(CCN4CCC(c5c[nH]c6ccc(NC(=O)c7ccc(F)cc7)cc56)CC4)CC3)c2c1)c1ccc(F)cc1 | > 10000 | 219 | > 10000 |  |
| CN1CCC(c2c[nH]c3ccc(NC(=O)CCCCCCCCCC(=O)Nc4ccc5[nH]cc(C6CCN(C)CC6)c5c4)cc23)CC1 | 1.3 | 0.9 | > 10000 |  |

| SMILES | Ki [1] [nM] | Ki [2] [nM] | Ki [3] [nM] | other results |
| --- | --- | --- | --- | --- |
| NCCc1c[nH]c2ccc(O)cc12 [SEROTONIN] |  |  | 35 |  |
| CCCCCCCCN1CCC(c2c[nH]c3ccc(NC(=O)c4ccc(F)cc4)cc23)CC1 | > 1000 | > 1000 | > 10000 |  |
| CN1CCC(c2c[nH]c3ccc(NC(=O)CCCC(=O)Nc4ccc5[nH]cc(C6CCN(C)CC6)c5c4)cc23)CC1 | 0.76 | 0.95 | > 10000 |  |
| O=C(Nc1ccc2[nH]cc(C3CCN(CCCCCCN4CCC(c5c[nH]c6ccc(NC(=O)c7ccc(F)cc7)cc56)CC4)CC3)c2c1)c1ccc(F)cc1 | 100 | 0.6 | > 10000 |  |
| O=C(Nc1ccc2[nH]cc(C3CCN(C/C=C/CN4CCC(c5c[nH]c6ccc(NC(=O)c7ccc(F)cc7)cc56)CC4)CC3)c2c1)c1ccc(F)cc1 | 103 | 24 | > 1000 |  |
| O=C(Nc1ccc2[nH]cc(C3CCN(CCCCCCCCCCCN4CCC(c5c[nH]c6ccc(NC(=O)c7ccc(F)cc7)cc56)CC4)CC3)c2c1)c1ccc(F)cc1 | 126 | 13 | > 10000 |  |
| CN(C)CCCN1CCC(c2c[nH]c3ccc(NC(=O)c4ccc(F)cc4)cc23)CC1 | > 1000 | > 1000 | 124 |  |
| O=C(Nc1ccc2[nH]cc(C3CCN(CCO)CC3)c2c1)c1ccc(F)cc1 | > 1000 | > 1000 | 9 |  |
| O=C(Nc1ccc2[nH]cc(C3CCN(CCCN4CCC(c5c[nH]c6ccc(NC(=O)c7ccc(F)cc7)cc56)CC4)CC3)c2c1)c1ccc(F)cc1 | > 10000 | 79 | > 10000 |  |
| CN1CCC(c2c[nH]c3ccc(NC(=O)CCCCCCCCCCCCCCC(=O)Nc4ccc5[nH]cc(C6CCN(C)CC6)c5c4)cc23)CC1 | 0.81 | 11.3 | > 10000 |  |
| O=C(Nc1ccc2[nH]cc(C3CCN(CCCCCCCN4CCC(c5c[nH]c6ccc(NC(=O)c7ccc(F)cc7)cc56)CC4)CC3)c2c1)c1ccc(F)cc1 | 79 | 0.3 | > 10000 | Activity [6]: inactive; IC50 [8]: > 10000 nM; IC50 [9]: 3200 nM; IC50 [10]: > 50000 nM; IC50 (D(2) dopamine receptor): 700 nM |
| CN1CCC(c2c[nH]c3ccc(NC(=O)CCCCCCCCCCCC(=O)Nc4ccc5[nH]cc(C6CCN(C)CC6)c5c4)cc23)CC1 | 0.1 | 1.4 | > 10000 |  |
| O=C(Nc1ccc2[nH]cc(C3CCN(CCCCCCCCCCN4CCC(c5c[nH]c6ccc(NC(=O)c7ccc(F)cc7)cc56)CC4)CC3)c2c1)c1ccc(F)cc1 | 38 | 13 | > 10000 |  |
| O=C(Nc1ccc2[nH]cc(C3CCN(CCCCCCCCCN4CCC(c5c[nH]c6ccc(NC(=O)c7ccc(F)cc7)cc56)CC4)CC3)c2c1)c1ccc(F)cc1 | 126 | 1 | > 10000 |  |
| CN1CCC(c2c[nH]c3ccc(N)cc23)CC1 | 353 | 39.6 | > 10000 |  |
| NC(=O)C(CN1CCC(c2c[nH]c3ccc(NC(=O)c4ccc(F)cc4)cc23)CC1)N1CCC(c2c[nH]c3ccc(NC(=O)c4ccc(F)cc4)cc23)CC1 (configuration not stated) | > 1000 | > 1000 | 48 |  |
| CN1CCC(c2c[nH]c3ccc(NC(=O)CCCCCCC(=O)Nc4ccc5[nH]cc(C6CCN(C)CC6)c5c4)cc23)CC1 | 1.3 | 0.9 | > 10000 |  |
